Results published in ChEMBL document CHEMBL1145847, “(S)-N-[1-(3-morpholin-4-ylphenyl)ethyl]- 3-phenylacrylamide: an orally bioavailable KCNQ2 opener with significant activity in a cortical spreading depression model of migraine” (J Med Chem, 2003).

Tests used:
[1] = target: Potassium voltage-gated channel subfamily KQT member 2 (Mus musculus, UniProt Q9Z351); assay: Induced current in Xenopus laevis oocytes expressing cloned mKCNQ2 channels; format: functional, cell-based, Oocyte
In short: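 Two-electrode voltage clamp of Xenopus laevis oocytes expressing cloned mKCNQ2; outward current at -40 mV expressed as percent of compound-free control; concentration–response fit for EC50, n = 4–7 oocytes.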

[2] = Concentration determined in rat plasma after 6 hr; format: ADME, organism-based
In short: (§1)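 Sprague–Dawley rats (n = 3) dosed po at 20 mg/kg as a solution in 100% PEG-400; brain and plasma sampled at 6 h.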

[3] = Ratio of proximal to distal depolarizations determined in rat at 30 mg/kg; format: functional
In short: (§2)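 Rats; cortical spreading depression evoked by 10 min application of crystalline KCl to a small parietal cortex region. Compound given intragastrically in PEG 400 vehicle. Depolarizations counted in proximal and distal leads per animal; proximal/distal ratio calculated per group. Group mean ± SEM; Kruskal–Wallis with Dunn's posttest.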

Rattus norvegicus [4] = assay: Ability to reduce the total number of proximal depolarizations was tested in rat parietal cortex at 30 mg/kg, ig; format: functional; conditions: route intragastric; in short: as §2
[5] = Clearance rate determined at 1 mg/kg, iv, in dog; format: ADME, organism-based, Canis lupus familiaris; parameters: dose 1 mg/kg; conditions: in vivo
In short: (§3)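 Beagle dogs (n = 3), 1 mg/kg iv as a solution in 50% PEG-400/50% H2O; plasma pharmacokinetics giving clearance, half-life and steady-state volume of distribution.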

[6] = Ratio of proximal to distal depolarizations determined in rat at 3 mg/kg; format: functional; in short: as §2
[7] = tmax determined dog at 3 mg/kg, po; format: ADME, organism-based, Canis lupus familiaris; parameters: dose 3 mg/kg, route oral; conditions: in vivo
In short: (§4)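 Beagle dogs (n = 3), oral solution at 3 mg/kg in 50% PEG-400/50% H2O, with iv reference at 1 mg/kg; tmax and oral bioavailability derived.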

[8] = Concentration determined in rat brain after 6 hr; format: ADME, organism-based; in short: as §1
[9] = Half-life determined at 1 mg/kg, iv, in dog; format: ADME, organism-based, Canis lupus familiaris; parameters: dose 1 mg/kg; conditions: in vivo; in short: as §3
[10] = Clearance rate determined at 5 mg/kg, iv, in rat; format: ADME, organism-based; parameters: dose 5 mg/kg; conditions: in vivo
In short: (§5)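 Sprague–Dawley rats (n = 3), 5 mg/kg iv as a solution in 90% PEG-400/10% Tween 80; plasma pharmacokinetics giving clearance, half-life and steady-state volume of distribution.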

[11] = target: Voltage-gated potassium channel, KQT; KCNQ2(Kv7.2)/KCNQ3(Kv7.3) (Homo sapiens, UniProt O43525+O43526); assay: Effect on resting membrane potential in SH-SY5Y human neuroblastoma cells expressing native KCNQ channels
[12] = target: Potassium voltage-gated channel subfamily KQT member 2 (Mus musculus) (UniProt Q9Z351); assay: Threshold for augmenting KCNQ2 current in HEK 293 stable cell line expressing mKCNQ2 channel; format: functional, cell-based; conditions: HEK293
In short: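 HEK 293 cells stably expressing mKCNQ2, voltage-clamped at -40 mV; compound applied by local superfusion at increasing concentrations, then washed with compound-free saline; concentration–response from three cells with logistic fit.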

[13] = Percentage oral bioavailability determined in dog; format: ADME, organism-based, Canis lupus familiaris; conditions: in vivo, read-out: Bioavailabiility; in short: as §4
[14] = tmax determined rat at 11 mg/kg, po; format: ADME, organism-based; parameters: dose 11 mg/kg, route oral; conditions: in vivo
Rattus norvegicus [15] = assay: Ability to reduce the total number of proximal depolarizations was tested in rat parietal cortex at 3 mg/kg, ig; format: functional; conditions: route intragastric; in short: as §2
[16] = Ratio of proximal to distal depolarizations determined in rat at 10 mg/kg; format: functional; in short: as §2
[17] = Volume of distribution was determined in rat at 5 mg/kg, iv; format: ADME, organism-based; parameters: dose 5 mg/kg, route intravenous; conditions: in vivo, read-out: Vdss; in short: as §5
[18] = Half-life determined at 5 mg/kg, iv, in rat; format: ADME, organism-based; parameters: dose 5 mg/kg; conditions: in vivo; in short: as §5
[19] = Percentage oral bioavailability determined in rat; format: ADME, organism-based; conditions: in vivo, read-out: Bioavailabiility
[20] = Volume of distribution was determined in dog at 1 mg/kg, iv; format: ADME, organism-based, Canis lupus familiaris; parameters: dose 1 mg/kg, route intravenous; conditions: in vivo, read-out: Vdss; in short: as §3
[21] = Ratio of concentration of compound in brain to the concentration in plasma; conditions: brain and plasma, B/P ratio
Rattus norvegicus [22] = assay: Ability to reduce the total number of proximal depolarizations was tested in rat parietal cortex at 10 mg/kg, ig; format: functional; conditions: route intragastric; in short: as §2

Sequence of Voltage-gated potassium channel, KQT; KCNQ2(Kv7.2)/KCNQ3(Kv7.3) (O43526 whole entry): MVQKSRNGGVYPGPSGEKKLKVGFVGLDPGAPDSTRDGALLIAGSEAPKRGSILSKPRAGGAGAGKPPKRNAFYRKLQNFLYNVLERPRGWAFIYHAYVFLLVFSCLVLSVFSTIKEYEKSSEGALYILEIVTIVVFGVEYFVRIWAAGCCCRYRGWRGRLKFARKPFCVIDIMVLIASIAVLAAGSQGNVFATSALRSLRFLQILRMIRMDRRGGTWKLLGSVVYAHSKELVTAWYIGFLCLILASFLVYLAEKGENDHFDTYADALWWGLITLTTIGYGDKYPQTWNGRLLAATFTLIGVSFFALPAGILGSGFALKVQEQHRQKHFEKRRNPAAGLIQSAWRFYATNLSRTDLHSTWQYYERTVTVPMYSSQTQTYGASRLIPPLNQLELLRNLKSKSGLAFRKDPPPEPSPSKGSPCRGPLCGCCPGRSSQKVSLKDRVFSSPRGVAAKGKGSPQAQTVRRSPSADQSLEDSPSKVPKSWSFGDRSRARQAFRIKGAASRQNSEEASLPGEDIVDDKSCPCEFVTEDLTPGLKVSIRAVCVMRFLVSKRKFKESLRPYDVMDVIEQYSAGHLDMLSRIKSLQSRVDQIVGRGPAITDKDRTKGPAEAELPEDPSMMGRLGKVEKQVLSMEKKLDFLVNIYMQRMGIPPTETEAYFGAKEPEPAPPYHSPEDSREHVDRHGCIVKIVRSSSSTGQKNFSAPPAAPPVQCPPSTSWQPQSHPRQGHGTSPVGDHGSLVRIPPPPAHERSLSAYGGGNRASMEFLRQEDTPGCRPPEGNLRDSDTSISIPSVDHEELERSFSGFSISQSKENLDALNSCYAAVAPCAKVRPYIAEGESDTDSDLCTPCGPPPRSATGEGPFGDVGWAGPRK
Sequence of Voltage-gated potassium channel, KQT; KCNQ2(Kv7.2)/KCNQ3(Kv7.3) (O43525 whole entry): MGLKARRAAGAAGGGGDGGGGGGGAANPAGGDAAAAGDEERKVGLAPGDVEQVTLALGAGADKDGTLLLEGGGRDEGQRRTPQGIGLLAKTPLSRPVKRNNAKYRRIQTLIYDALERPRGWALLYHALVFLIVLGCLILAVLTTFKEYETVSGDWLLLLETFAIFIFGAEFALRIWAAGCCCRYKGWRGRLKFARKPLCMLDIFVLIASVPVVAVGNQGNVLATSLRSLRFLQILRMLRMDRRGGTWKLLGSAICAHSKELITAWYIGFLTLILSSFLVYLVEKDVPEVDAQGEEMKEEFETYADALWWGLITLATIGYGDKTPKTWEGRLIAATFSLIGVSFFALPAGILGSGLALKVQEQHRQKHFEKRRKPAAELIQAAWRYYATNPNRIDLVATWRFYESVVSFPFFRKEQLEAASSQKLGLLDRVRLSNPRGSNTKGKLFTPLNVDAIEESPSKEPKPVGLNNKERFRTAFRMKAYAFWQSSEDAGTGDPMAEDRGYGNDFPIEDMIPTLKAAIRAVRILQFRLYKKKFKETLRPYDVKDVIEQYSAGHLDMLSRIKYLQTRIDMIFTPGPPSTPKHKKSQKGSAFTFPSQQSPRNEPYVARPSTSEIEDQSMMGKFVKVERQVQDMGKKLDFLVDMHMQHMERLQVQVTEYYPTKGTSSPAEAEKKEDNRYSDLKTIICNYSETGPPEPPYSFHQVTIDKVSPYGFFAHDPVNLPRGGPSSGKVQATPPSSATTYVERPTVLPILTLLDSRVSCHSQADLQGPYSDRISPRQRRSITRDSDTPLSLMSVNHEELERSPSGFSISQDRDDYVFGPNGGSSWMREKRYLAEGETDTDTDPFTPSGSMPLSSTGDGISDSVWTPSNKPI
Sequence of Potassium voltage-gated channel subfamily KQT member 2 (Q9Z351 whole entry): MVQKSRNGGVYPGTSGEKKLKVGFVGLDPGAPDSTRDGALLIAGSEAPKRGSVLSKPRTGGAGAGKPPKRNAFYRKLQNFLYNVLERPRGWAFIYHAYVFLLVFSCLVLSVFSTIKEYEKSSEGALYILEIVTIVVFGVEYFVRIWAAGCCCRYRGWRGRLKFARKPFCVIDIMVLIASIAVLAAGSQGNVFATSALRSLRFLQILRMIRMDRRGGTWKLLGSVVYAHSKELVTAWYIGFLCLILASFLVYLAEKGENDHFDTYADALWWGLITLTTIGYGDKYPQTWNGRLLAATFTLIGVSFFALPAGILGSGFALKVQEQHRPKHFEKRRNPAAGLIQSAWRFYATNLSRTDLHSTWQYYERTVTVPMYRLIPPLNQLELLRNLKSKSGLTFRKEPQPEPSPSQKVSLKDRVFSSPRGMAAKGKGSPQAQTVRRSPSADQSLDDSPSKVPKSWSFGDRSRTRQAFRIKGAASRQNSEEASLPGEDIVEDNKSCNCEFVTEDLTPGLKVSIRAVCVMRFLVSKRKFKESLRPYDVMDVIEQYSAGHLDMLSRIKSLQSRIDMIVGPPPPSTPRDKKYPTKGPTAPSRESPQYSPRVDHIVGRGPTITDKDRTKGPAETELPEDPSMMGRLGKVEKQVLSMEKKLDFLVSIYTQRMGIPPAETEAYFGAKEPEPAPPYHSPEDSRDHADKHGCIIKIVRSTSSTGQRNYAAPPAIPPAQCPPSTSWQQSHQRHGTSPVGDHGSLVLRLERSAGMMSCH
Sequence of Potassium voltage-gated channel subfamily KQT member 2 (Mus musculus) (Q9Z351 whole entry, the tested form may be a part): as the sequence (Q9Z351 whole entry) above

EC50 [1]: 6 µM
concentration at 6 h [2]: 804 ng/mL
clearance [5]: 12.7 mL/min/kg
Tmax [7]: 0.5 h
concentration at 6 h [8]: 631 ng/g
half-life [9]: 3 h
clearance [10]: 41 mL/min/kg
EC50 [11]: 0.69 µM
Concentration [12]: 300 nM
bioavailability [13]: 100%
Tmax [14]: 5 h
Vd [17]: 2.5 L/kg
half-life [18]: 2.1 h
bioavailability [19]: 93%
Vd [20]: 3 L/kg
Kp [21]: 0.78
Structure (SMILES): C[C@H](NC(=O)/C=C/c1ccccc1)c1cccc(N2CCOCC2)c1
P/D [3]: 1.22
No. of depolarizations (Rattus norvegicus [4]): 23
P/D [6]: 1.1
No. of depolarizations (Rattus norvegicus [15]): 36
P/D [16]: 1.15
No. of depolarizations (Rattus norvegicus [22]): 25
